Measured values from ChEMBL document CHEMBL2331352, “Syntheses and anti-allergic activity of 2-((bis(trimethylsilyl)methylthio/methylsulfonyl)methyl)-5-aryl-1,3,4-oxadiazoles” (Eur J Med Chem, 2013).
Activity calls are given as the source filed them. No cut-off for these calls is given here.

Columns and labels:
RBL-2H3 [1] = assay: Cytotoxicity against rat RBL2H3 cells at 50 to 100 uM after 24 hrs by Ez-cytox assay; assay type: cell-based; details: rbl-2h3, 24 h
Summary of the method: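 IgE-sensitized RBL-2H3 cells (overnight, 200 ng/mL DNP-specific IgE) were exposed to compound at 0, 50 or 100 concentrations at 37 °C for 23–24 h. EZ-Cytox reagent was added at 10% of volume for 1 h at 37 °C and absorbance read at 450 nm. Viability is given as % of untreated control; mean ± S.D. of three independent experiments, each in triplicate.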

RBL-2H3 [2] = assay: Antiallergic activity in rat RBL2H3 cells assessed as inhibition of IgE/Ag-induced beta-hexosaminidase activity at 100 uM incubated for 30 mins by spectrophotometric analysis; assay type: functional, cell-based
Summary of the method: (§1)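 RBL-2H3 cells (2 × 10⁵/well) were sensitized overnight with anti-DNP IgE at 200 ng/mL and washed twice in PIPES buffer (25 mM PIPES, pH 7.2, 0.1% BSA, 1 mM CaCl₂, 5.6 mM glucose). They were pretreated 30 min at 37 °C with compound, then challenged with DNP-HSA 25 ng/mL for 15 min at 37 °C and chilled on ice. Supernatant was mixed with p-nitrophenyl-N-acetyl-glucosaminide in 0.1 M citrate pH 4.5 for 1 h at 37 °C. Reaction was stopped with 0.1 M carbonate pH 10.5 and read at 405 nm. Mean ± S.D. of three independent experiments, each in triplicate.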

RBL-2H3 [3] = assay: Antiallergic activity in rat RBL2H3 cells assessed as inhibition of IgE/Ag-induced beta-hexosaminidase activity incubated for 30 mins by spectrophotometric analysis; assay type: functional, cell-based; details: for IC50: RBL-2H3, 0.5 h; summary of the method: as §1
RBL-2H3 [4] = assay: Antiallergic activity in rat RBL2H3 cells assessed as inhibition of IgE/Ag-induced beta-hexosaminidase activity at 50 uM incubated for 30 mins by spectrophotometric analysis; assay type: functional, cell-based; summary of the method: as §1

| Structure (SMILES) | Activity (RBL-2H3 [1]) | inhibition (RBL-2H3 [2]) | inhibition (RBL-2H3 [3]) | IC50 (RBL-2H3 [3]) [µM] | inhibition (RBL-2H3 [4]) |
| --- | --- | --- | --- | --- | --- |
| C[Si](C)(C)C([Si](C)(C)C)S(=O)(=O)Cc1nnc(-c2ccccc2)o1 | Non-toxic | Active | Dose-dependent effect | 37.2 |  |
| C[Si](C)(C)C([Si](C)(C)C)S(=O)(=O)Cc1nnc(-c2ccc(Cl)cc2)o1 | Non-toxic | Active | Dose-dependent effect | 75.5 |  |
| C[Si](C)(C)C(SCc1nnc(-c2ccccc2)o1)[Si](C)(C)C |  | Active | Dose-dependent effect | 98.8 | Active |
| C[Si](C)(C)C(SCc1nnc(-c2ccc(Cl)cc2)o1)[Si](C)(C)C |  | Active | Dose-dependent effect |  |  |
| Cc1ccc(-c2nnc(CS(=O)(=O)C([Si](C)(C)C)[Si](C)(C)C)o2)cc1 | Non-toxic | Active | Dose-dependent effect | 62.3 |  |
| Cc1ccc(-c2nnc(CSC([Si](C)(C)C)[Si](C)(C)C)o2)cc1 |  | Active | Dose-dependent effect |  |  |
